pPAFAH inh: inhibitors of human plasma PAF acetylhydrolase (pPAFAH); hit rate 1.5% among 330,000; Q13093; recombinant pPAFAH, FP-rhodamine probe fluorescence polarization; AID 463082; inhibition, % at 3.39 µM;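 active = inhibition above the mean inhibition across the screen plus 3 SD, cut at about 25% in these data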;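 also: inhibitors block binding of the rhodamine activity-based probe so polarization drops; 0% = enzyme with DMSO and 100% = wells lacking pPAFAH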
Target sequence (Q13093 whole entry, looked up): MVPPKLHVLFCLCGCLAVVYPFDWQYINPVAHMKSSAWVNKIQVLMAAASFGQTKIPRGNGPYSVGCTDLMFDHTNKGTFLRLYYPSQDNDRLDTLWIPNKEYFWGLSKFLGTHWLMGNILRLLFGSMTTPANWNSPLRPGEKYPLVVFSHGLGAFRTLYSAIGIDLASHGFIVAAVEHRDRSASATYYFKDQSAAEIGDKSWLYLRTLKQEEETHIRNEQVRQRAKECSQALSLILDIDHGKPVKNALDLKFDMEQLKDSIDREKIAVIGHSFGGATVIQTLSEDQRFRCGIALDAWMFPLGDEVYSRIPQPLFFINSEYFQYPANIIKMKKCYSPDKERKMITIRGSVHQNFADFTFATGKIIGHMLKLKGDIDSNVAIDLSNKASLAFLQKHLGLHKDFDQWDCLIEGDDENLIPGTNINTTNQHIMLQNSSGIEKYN
PAFAH2 FP inh: PAFAH2 (human) inhibition; inhibition, % at 3.39 µM; recombinant PAFAH2, FP-rhodamine activity probe, fluorescence polarization; hit rate 0.99% among 340,000; AID 492956; Q99487;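 active = inhibition above the mean over all tested compounds plus 3 SD, cut at about 30% in these data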;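 also: inhibitors block probe labeling of enzyme so polarization drops; 0% = enzyme with DMSO and 100% = wells lacking PAFAH2 protein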
PAFAH1B2 FP inh: inhibitors of human PAFAH1B2. P68402. recombinant PAFAH1B2, FP-rhodamine activity probe, fluorescence polarization. inhibition, % at 3.39 µM. hit rate 1.2% among 340,000;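 active = inhibition above the mean of all tested compounds plus 3 SD, cut at about 24% in these data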;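 also: 0% = enzyme with DMSO and 100% = wells lacking PAFAH1B2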
VIM-2 inhibitor: blocks Pseudomonas aeruginosa VIM-2 metallo-beta-lactamase | purified VIM-2, nitrocefin hydrolysis, epi-absorbance fluorescence | inhibition, % at 5.6 µM | hit rate 0.89% among 290,000;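 active = inhibition above the mean of all tested compounds plus 3 SD, cutoff set per screening run, cut at about 7.5% in these data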;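 also: red hydrolysis product quenches plate fluorescence so inhibitors raise well fluorescence; 0% = enzyme with DMSO and 100% = DMSO without enzyme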
IMP-1 inhibitor: inhibitors of Pseudomonas aeruginosa IMP-1 metallo-beta-lactamase; AID 1556; purified IMP-1, nitrocefin hydrolysis, epi-absorbance fluorescence; hit rate 0.45% among 290,000; inhibition, % at 5.6 µM;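 active = inhibition above the mean plus 3 SD of all compounds in the same screening run, cut at about 4.5% in these data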;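 also: 0% = IMP-1 with DMSO and 100% = DMSO wells lacking enzyme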
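Assay system: purified recombinant IMP-1 beta-lactamase. Input: IMP-1 0.2 nM before substrate addition. Buffer or medium: Zinc- and detergent-supplemented HEPES buffer, pH 7.1. Schedule: 25 °C, 15 min preincubation, 25 min reaction. Signal: Epi-absorbance fluorescence, 480 nm excitation, 530 nm emission. Evaluation: percent inhibition from optical density relative to buffer-blank wells.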
PAFAH1B3 FP inh: blocks human PAF acetylhydrolase 1B catalytic subunit 3. recombinant PAFAH1B3, FP-rhodamine probe, fluorescence polarization. Q15102. inhibition, % at 3.39 µM. AID 492972. hit rate 0.28% among 340,000;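 active = inhibition above the screen-wide average of all tested compounds plus 3 SD, cut at about 25% in these data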;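 also: 0% = enzyme with DMSO only and 100% = wells lacking PAFAH1B3 protein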
Target sequence (Q15102 whole entry, looked up): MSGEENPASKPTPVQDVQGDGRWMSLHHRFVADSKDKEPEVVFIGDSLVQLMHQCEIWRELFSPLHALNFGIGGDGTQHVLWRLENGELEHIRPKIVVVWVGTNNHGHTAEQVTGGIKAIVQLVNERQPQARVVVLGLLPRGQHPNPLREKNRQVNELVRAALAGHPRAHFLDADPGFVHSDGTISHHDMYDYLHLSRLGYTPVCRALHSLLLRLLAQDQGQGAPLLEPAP
pPAFAH confirm: confirmation of human plasma PAF acetylhydrolase (pPAFAH) inhibitors; shares compounds with pPAFAH inh; recombinant pPAFAH, FP-Rh probe fluorescence polarization; inhibition, % at 3.39 µM; hit rate 72% among 2,300; AID 463230;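 active = mean inhibition of the triplicate above the hit cutoff set for the earlier primary screen, cut at about 25% in these data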;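 also: 0% = enzyme with DMSO and 100% = wells lacking pPAFAH enzyme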
Numbers without * were called inactive; nt = not tested or not shown; ! = not confirmed by another sample. In the library only some 3.6% were active in any assay of this set; here they are far more common.

SMILES	pPAFAH inh	PAFAH2 FP inh	PAFAH1B2 FP inh	VIM-2 inhibitor	IMP-1 inhibitor	PAFAH1B3 FP inh	pPAFAH confirm
O=C(O)c1ccc2c(c1)C(=O)/C(=C\c1ccco1)C2=O	54*	17	12	2	-1	35*	18
COc1cc(/C=C2/SC(=S)N(Cc3ccccc3)C2=O)ccc1OCC(=O)O	49*	5	2	-6	-2	-4	28*
CCOP(=O)(O)c1ccccc1OCCOc1ccccc1P(=O)(O)OCC	0	13	6	-3	-2	10	nt
Cn1cccc1/C=N/NC(=O)c1cc2ccccc2cc1O	51*	5	12	-3	-2	21	9
O=C(Nc1cccc(C(F)(F)F)c1)c1ccc2nc(-c3ccco3)c(-c3ccco3)nc2c1	70*	31*	15	-3	-4	29*	77*
Cc1cccc(N=C2NC(=O)/C(=C/C=C/c3ccco3)S2)c1	50*	32*	10	-1	-2	27*	25*
COc1ccc(NC(=O)CN(c2ccc(OC)cc2)S(=O)(=O)c2ccc(OC)c(OC)c2)cc1	1	4	0	-2	-2	-1	nt
O=C1NC(=Nc2ccc3ccccc3c2)S/C1=C/c1ccco1	55*	5	13	-2	-1	1	22
O=C(c1coc(=O)c(Br)c1)N1CCCc2ccccc21	43*	27	7	-3	-3	7	6
CSCCC(NC(=O)COc1ccccc1)C(=O)N1CCCC(C)C1 (configuration not stated)	5	3	1	0	-3	3	nt
COc1cc([N+](=O)[O-])ccc1-c1ccc(/C=N/NC(N)=O)o1	67*	-1	0	-3	-2	8	-5
COc1ccc(S(=O)(=O)CC(=O)c2cc3cc(Br)ccc3oc2=O)cc1	37*	17	18	2	1	8	33*
CCOc1ccccc1C1C(C#N)=C(N)Oc2cc(N)ccc21 (configuration not stated)	41*	3	4	3	0	10	3
COc1ccc(OC)c(-c2c3cc(O)c(=O)cc-3oc3cc(O)c(O)cc23)c1	93*	73*	74*	1	4.7*	58*	85*
CCOC(=O)C1CCN(Cc2cc(Cl)c3ccccc3c2O)CC1	5	1	5	-1	1	1	nt
Cc1ccccc1NC(=O)CC1SC(=O)N(c2ccccc2)C1=O (configuration not stated)	8	5	-1	-2	-1	2	nt
O=[N+]([O-])c1ccccc1N/N=C/c1cccc(O)c1O	50*	2	-2	-3	-3	0	14
O=C(O)COc1ccccc1/C=N/NC(=O)c1cc2ccccc2cc1O	43*	1	5	-2	-2	3	2
CCCCC(=O)Nc1nc(C)c(-c2csc(Nc3ccccc3OC)n2)s1	17	-1	9	-1	-3	7	nt
Cc1cc(Br)cc(Br)c1OCC(=O)NNC(=O)Nc1ccccc1	4	-13	-2	nt	nt	4	nt
CCOC(=O)CN1C(=O)S/C(=C\c2ccc(-c3ccc(C(=O)O)c(Cl)c3)o2)C1=O	10	-3	-5	-2	-3	4	nt
CCN(CC)c1ccc(N2C(=O)CSC2=S)cc1	48*	-15	-5	0	1	-15	3
CN(CC(=O)Nc1ccccc1N1CCCC1)S(=O)(=O)c1ccc(F)cc1	2	1	11	nt	nt	4	nt
CCc1ccc(S(=O)(=O)/N=C2\C=C(Nc3cccc(C(=O)O)c3)C(=O)c3ccccc32)cc1	37*	62*	39*	-3	-7	63*	40*
Cc1ccc(C(=O)c2ccccc2C(=O)OCC(=O)NCCc2ccccc2)cc1	4	9	7	-4	-3	5	nt
SMILES	pPAFAH inh	PAFAH2 FP inh	PAFAH1B2 FP inh	VIM-2 inhibitor	IMP-1 inhibitor	PAFAH1B3 FP inh	pPAFAH confirm
CCOC(=O)c1c(Nc2ccc(Cl)cc2)sc(/C=C2\C=Nc3ccccc32)c1O	3	-6	0	-2	-1	-12	nt
CN(C)C(CNC(=O)c1cc(-c2ccco2)nc2ccccc12)c1ccccc1 (configuration not stated)	61*	6	4	nt	nt	8	23
COc1cc(NC(=O)CCc2nnc3ccc(N4CCCCC4)nn23)cc(OC)c1OC	-6	-1	0	-2	-3	15	nt
CCOC(=O)C1CCCN1C(=O)C1(NC(C)=O)CCCC1 (configuration not stated)	nt	2	3	nt	nt	-2	nt
Cc1nn(C)cc1S(=O)(=O)NCc1ccc2c(c1)OCO2	7	-1	-4	-1	-2	7	nt
COCCCNC(=O)c1cc2c(=O)n3cc(C)ccc3nc2nc1NCC1CCCO1 (configuration not stated)	4	nt	nt	3	-3	nt	nt
COc1cc2cc(Oc3ccc4ccc(=O)oc4c3)c(=O)oc2cc1O[C@@H]1O[C@H](CO)[C@@H](O)[C@H](O)[C@H]1O	50*	15	8	nt	nt	20	18
Cc1cc(C(=O)NCC(=O)OCC(=O)NCC2CCCO2)ccc1[N+](=O)[O-] (configuration not stated)	1	0	3	nt	nt	15	nt
Cc1cc(OCC(=O)Nc2ccccn2)c2c(C)c(C)c(=O)oc2c1	4	8	2	2	-3	15	nt
CCC(c1ccccc1)c1nc(-c2cccnc2)no1 (configuration not stated)	5	5	17	1	-1	0	nt
C=C(C)Cn1c(-c2ccc(OC)cc2)nc2ccccc21	78*	6	2	-1	-2	9	12
Cc1ccc(S(=O)(=O)N2CCCCC2)cc1C(=O)NC1CCCCC1	-2	1	15	-5	-4	4	nt
O=C(Cc1ccccc1)Nc1ccnn1C1CCN(Cc2nccs2)CC1	6	-5	0	-4	-2	1	nt
COC(=O)C1CCN(C(=O)c2cc(-c3ccco3)nc3ccccc23)CC1	45*	20	4	nt	nt	11	21
CCCCC(O)(c1ccc(F)cc1)C(CN1CCOCC1)c1ccc(Cl)cc1 (configuration not stated)	4	1	1	-2	-2	6	nt
CCOC(=O)C1CCCN(C(=O)C2c3ccccc3Oc3ccccc32)C1 (configuration not stated)	55*	54*	24*	-2	-1	43*	9
COc1ccccc1/C=C1\SC(=S)N(CCC(=O)NNC(=O)c2ccccc2O)C1=O	35*	5	2	-8	-2	11	66*
N#Cc1c(SCC(=O)Nc2nccs2)sc2c(O)cc(=O)[nH]c12	37*	32*	17	-3	-1	22	10
COc1cc(CNc2ccc(O)cc2)cc(Br)c1OCc1ccccc1	35*	10	8	-3	-3	5	13
